From ChEMBL document CHEMBL1671818, “Screening multicomponent reactions for X-linked inhibitor of apoptosis-baculoviral inhibitor of apoptosis protein repeats domain binder” (J Med Chem, 2011)

How the values were obtained:
[1] = target: T1, E3 ubiquitin-protein ligase XIAP (Homo sapiens, UniProt P98170); assay: Inhibition of XIAP-Bir3 domain at 100 uM by TR-FRET assay
How it was run: (§1)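 TR-FRET displacement. BIR3 protein (10 nM) and biotin-lc-GGIPVA SMAC peptide (10 nM) mixed with compound in DMSO, 1 h at 4 °C. Eu-antibody conjugate (5 nM) and APC-streptavidin (2 nM) then added, incubated overnight at 4 °C. Excitation 340 nm, emission 665 nm. Screen at 100, 10, 1 and 0.1 μM; actives run as 6–7-point dilutions in duplicate.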

[2] = target: T1, E3 ubiquitin-protein ligase XIAP; assay: Inhibition of XIAP-Bir3 domain at 10 uM by TR-FRET assay; how it was run: as §1
[3] = tested on: MDA-MB-231; assay: Cytotoxicity against human ER-negative MDA-MB-231 cells assessed as cell viability after 72 hrs; type: functional, cell-based; details: MDA-MB-231, 72 h
How it was run: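 MDA-MB-231 (ER-negative) kept in DMEM + 10% FBS at 37 °C, 5% CO2. Seeded at 5000 cells/well and left overnight, then exposed for 72 h to a range of compound concentrations in serum-free DMEM (final DMSO 0.1%). Viability read by ATPlite one-step luminescence, four replicates. IC50 obtained by curve fitting.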

[4] = tested on: Jurkat; assay: Cytotoxicity against human Jurkat cells assessed as cell viability; type: functional, cell-based
[5] = target: T1, E3 ubiquitin-protein ligase XIAP; assay: Inhibition of XIAP by FP assay
[6] = target: T1, E3 ubiquitin-protein ligase XIAP; assay: Inhibition of XIAP-Bir3 domain by calorimetric titration assay
How it was run: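 ITC at 25 °C. Purified XIAP BIR3 (100 μM) in the cell, compound (1 mM) in the syringe, both in degassed PBS pH 7.4. Blank-subtracted, normalized heats fitted to a single-site model; Kd taken as 1/Ka.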

[7] = target: T1, E3 ubiquitin-protein ligase XIAP; assay: Inhibition of XIAP-Bir3 domain by NMR titration
How it was run: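 NMR Kd. 1H chemical-shift changes of resolved BIR3 resonances (BIR3 at 100 μM) followed across ligand concentrations, at least six points. Kd from a nonlinear least-squares fit of fractional bound population versus total ligand, single-site model. 2D [15N,1H]HSQC acquired at 300 K.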

[8] = target: T1, E3 ubiquitin-protein ligase XIAP; assay: Inhibition of XIAP by FRET assay; how it was run: as §1
[9] = tested on: RPMI-8226; assay: Cytotoxicity against human RPMI8226 cells assessed as cell viability; type: functional, cell-based

T1 sequence (P98170 whole entry, the tested form may be a part): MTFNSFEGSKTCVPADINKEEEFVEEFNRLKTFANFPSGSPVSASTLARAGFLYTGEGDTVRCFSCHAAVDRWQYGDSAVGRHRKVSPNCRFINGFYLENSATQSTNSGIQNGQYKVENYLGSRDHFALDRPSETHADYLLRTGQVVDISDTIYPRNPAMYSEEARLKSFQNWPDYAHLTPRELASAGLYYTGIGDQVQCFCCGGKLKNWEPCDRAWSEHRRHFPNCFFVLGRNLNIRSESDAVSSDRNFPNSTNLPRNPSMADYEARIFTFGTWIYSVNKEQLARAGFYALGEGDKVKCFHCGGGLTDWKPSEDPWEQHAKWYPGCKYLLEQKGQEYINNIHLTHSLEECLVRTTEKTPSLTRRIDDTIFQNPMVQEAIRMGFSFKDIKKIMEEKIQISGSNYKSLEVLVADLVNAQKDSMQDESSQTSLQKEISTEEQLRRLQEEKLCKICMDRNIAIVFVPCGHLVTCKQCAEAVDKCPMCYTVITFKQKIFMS

**Q.** `CC(C)[C@H](NC(=O)[C@H](C)N)C(=O)N1CCCN(C2CCCCC2)CC1C(=O)NC(c1ccccc1)c1ccccc1` (stereo partly specified) was tested. Which inhibition [1] did it give?
**A.** 82.5%

**Q.** What about the inhibition [2] of the same molecule?
**A.** 15.6%

**Q.** What about the IC50 [3] of the same molecule?
**A.** > 50 µM

**Q.** For `CC(C)[C@H](NC(=O)[C@H](C)N)C(=O)N1C(C(=O)NC(c2ccccc2)c2ccccc2)CSC1(C)C` (stereo in doubt; 9) [listing 1 of 2 here], which IC50 [3] is on record?
**A.** > 50 µM

**Q.** For `CC(C)[C@H](NC(=O)[C@H](C)N)C(=O)N1C(C(=O)NC(c2ccccc2)c2ccccc2)CSC1(C)C` (single isomer, unassigned; diastereomer A), which inhibition [1] is on record?
**A.** 97.1%

**Q.** And the inhibition [2]?
**A.** 67.4%

**Q.** How did the IC50 [4] turn out when `COc1ccc(CCN2CCC[C@H]2CN(C(=O)Nc2ccccc2)[C@@H](CNC(=O)Nc2ccccc2)CC2CCCCC2)cc1` was run?
**A.** 5 µM

**Q.** Which Kd [5] does the source give for `CN[C@@H](C)C(=O)NC1CCC[C@H]2[C@@H](Cc3ccccc3)C[C@@H](C(=O)N[C@@H]3CCCc4ccccc43)N2C1=O` (stereo partly specified) here?
**A.** 31 nM

**Q.** What about the IC50 [3] of the same molecule?
**A.** 0.026 µM

**Q.** Which inhibition [1] does the source give for `CCN1CCN(C(=O)[C@@H](NC(=O)[C@H](C)N)C(C)C)C(C(=O)NC(c2ccccc2)c2ccccc2)C1` (stereo partly specified) here?
**A.** 96.9%

**Q.** And the inhibition [2]?
**A.** 77.2%

**Q.** What about the IC50 [3] of the same molecule?
**A.** > 50 µM

**Q.** And the Kd [6]?
**A.** 21.6 µM

**Q.** And the Kd [7]?
**A.** 27.7 µM

**Q.** What does the source list for `CN[C@@H](C)C(=O)N[C@H](C(=O)N1CC[C@H]2CN(CCc3ccccc3)CC[C@H]21)C1CCCCC1`?
**A.** IC50 [8]: 280 nM; IC50 [9]: 30 µM

**Q.** Which inhibition [1] does the source give for `CC(C)[C@H](NC(=O)[C@H](C)N)C(=O)N1C(C(=O)NC(c2ccccc2)c2ccccc2)CSC1(C)C` (stereo in doubt; 9) [listing 2 of 2 here] here?
**A.** 83.2%

**Q.** And the inhibition [2]?
**A.** 15.8%

**Q.** For `CC(C)[C@H](NC(=O)[C@H](C)N)C(O)c1nnnn1CCc1ccccc1` (stereo partly specified), which inhibition [1] is on record?
**A.** 20.7%

**Q.** What about the inhibition [2] of the same molecule?
**A.** 15%

**Q.** And the IC50 [3]?
**A.** > 50 µM

**Q.** Which IC50 [3] does the source give for `CC(C)[C@H](NC(=O)[C@H](C)N)C(=O)N1CCN(Cc2ccccc2)CC1C(=O)NC(c1ccccc1)c1ccccc1` (stereo partly specified) here?
**A.** 31 µM

**Q.** Which results are given for `CC(C)C(NC(=O)[C@H](C)N)c1nc(C(=O)NCc2ccccc2)cs1` (stereo partly specified)?
**A.** inhibition [1]: 23.4%; inhibition [2]: 19.9%; IC50 [3]: > 50 µM

**Q.** `CC(C)[C@H](NC(=O)[C@H](C)N)C(=O)N1C(C(=O)NC(c2ccccc2)c2ccccc2)CSC1(C)C` (stereo in doubt) was tested. Which inhibition [1] did it give?
**A.** 83.6%

**Q.** What about the inhibition [2] of the same molecule?
**A.** 16.7%

**Q.** `CN[C@@H](C)C(=O)NC1CCC[C@H]2SC[C@@H](C(=O)Nc3cc(C)nn3-c3ccccc3)N2C1=O` (stereo partly specified) was tested. Which IC50 [3] did it give?
**A.** 2 µM

**Q.** With `CC(C)C(NC(=O)[C@H](C)N)c1nc(C(=O)NCc2ccccc2)c(-c2ccccc2)s1` (stereo partly specified) as the molecule, how does the inhibition [1] read?
**A.** 97.2%

**Q.** What about the inhibition [2] of the same molecule?
**A.** 58%

**Q.** What about the IC50 [3] of the same molecule?
**A.** > 50 µM
